High-throughput results: PubChem BioAssay, several laboratories
T cruzi inh: inhibitors of intracellular T. cruzi growth, primary screen, luminescence, NIH3T3 host cells; T. cruzi beta-gal in NIH3T3, 90 h; inhibition, % (no concentration beside the values); 300,000 compounds, 1.4% hits; AID 1885, 2009;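 active = mean inhibition across valid replicates above about 55%, limit read from the data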;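 also: signal also drops with host cell toxicity which is not excluded here; higher percent means less beta-gal luminescence so fewer parasites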
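System – NIH/3T3 host cells with β-galactosidase reporter T. cruzi · Doses – single 50 nL compound addition per well in DMSO · Reagent – 5000 T. cruzi trypomastigotes/well · Medium – Low-serum DMEM with 2% FBS · Timing – ≥90 h infection period, 3 h prior cell attachment · Evaluation – parasite load inhibition, % · Technique – GalScreen luminescence, 60 min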
CSC inhib: cancer stem cell viability inhibitors, primary screen, luminescence. inhibition, % at 7.5 µM. AID 2717, 2010. cancer stem cell-like cells viability. 300,000 compounds, 1.1% hits; in the data active = inhibition above about 75%; tested in HMLE shEcad cells
Mdm2 MdmX PPI: inhibitors of human Mdm2-MdmX association, primary screen, cell-based, luminescence, split luciferase, SaOS-2, uHTS; Protein Mdm4 (Homo sapiens) + E3 ubiquitin-protein ligase Mdm2 (Homo sapiens), …; SaOS-2 split-luciferase Mdm2/MdmX complementation; inhibition, % at 8 µM; 330,000 compounds, 3% hits; AID 485346, 2010;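 active = inhibition of at least 50% at 8 µM in the primary screen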
Target sequence (O15151 whole entry, looked up): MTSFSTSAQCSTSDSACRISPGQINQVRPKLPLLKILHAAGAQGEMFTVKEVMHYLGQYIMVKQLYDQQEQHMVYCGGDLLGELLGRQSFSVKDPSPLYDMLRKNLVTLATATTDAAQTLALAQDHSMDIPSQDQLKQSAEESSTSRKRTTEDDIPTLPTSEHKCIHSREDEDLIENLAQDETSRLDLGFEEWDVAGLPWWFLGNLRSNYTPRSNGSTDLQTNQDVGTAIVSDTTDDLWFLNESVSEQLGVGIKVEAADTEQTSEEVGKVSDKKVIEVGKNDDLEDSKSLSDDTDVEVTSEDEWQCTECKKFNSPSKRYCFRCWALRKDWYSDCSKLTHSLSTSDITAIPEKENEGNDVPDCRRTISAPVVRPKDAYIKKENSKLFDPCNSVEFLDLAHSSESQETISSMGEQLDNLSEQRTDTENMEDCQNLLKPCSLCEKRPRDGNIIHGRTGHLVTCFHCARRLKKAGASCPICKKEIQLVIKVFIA
Target sequence (Q00987 whole entry, looked up): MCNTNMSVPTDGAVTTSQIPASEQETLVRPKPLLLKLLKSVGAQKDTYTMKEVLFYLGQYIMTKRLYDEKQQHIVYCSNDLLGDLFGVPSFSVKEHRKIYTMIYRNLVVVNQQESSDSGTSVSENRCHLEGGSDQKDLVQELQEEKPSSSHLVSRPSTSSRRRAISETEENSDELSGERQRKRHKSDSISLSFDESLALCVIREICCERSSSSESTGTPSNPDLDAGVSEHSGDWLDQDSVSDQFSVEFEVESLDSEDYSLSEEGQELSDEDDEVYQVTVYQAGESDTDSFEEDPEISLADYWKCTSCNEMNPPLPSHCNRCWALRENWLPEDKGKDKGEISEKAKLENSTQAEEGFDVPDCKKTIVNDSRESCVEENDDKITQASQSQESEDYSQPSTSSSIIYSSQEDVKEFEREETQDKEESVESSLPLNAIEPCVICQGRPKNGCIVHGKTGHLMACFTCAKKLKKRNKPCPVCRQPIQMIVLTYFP
aSyn 5UTR inh: MLPCN primary screen, SNCA 5' untranslated region. alpha-synuclein 5'UTR reporter, inhibitor activity. inhibition, % (tested at 7.5 µM). 300,000 compounds, 0.82% hits; in the data active = inhibition above about 60%;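 also: H4 neuroglioblastoma cells stably carrying SNCA 5'UTR luciferase fusion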
SKKanGAS inh: S. pyogenes SKKanGAS growth inhibitors in kanamycin, primary screen, streptokinase expression inhibitor project, SKKanGAS strain, BacTiter-Glo luminescence | inhibition, % at 7.5 µM | 300,000 compounds, 1.3% hits | 6 h;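 active = mean replicate score, as percent of positive control median, at least 50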;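 also: strain carries kanamycin resistance gene driven by streptokinase promoter and grows in 40 µg/ml kanamycin; loss of luminescence reflects streptokinase promoter inhibition or plain growth inhibition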
A number is an active result; – = inactive; ? = inconclusive; · = no result shown. Sampled rows, rich in hits. Any-hit rate of the full collection: about 5.4%.

SMILES | T cruzi inh | CSC inhib | Mdm2 MdmX PPI | aSyn 5UTR inh | SKKanGAS inh
CCCCOC(=O)c1nc[nH]c1C(=O)OCCCC | – | – | – | – | –
O=C(NC(=S)NNC(=O)c1cc2ccccc2cc1O)c1ccco1 | – | – | – | – | 98
COc1ccc(-c2nc3ccccc3[nH]2)cc1 | – | · | – | – | –
Cc1ccc(-c2nnn(CC(=O)NC3CCN(Cc4ccccc4)CC3)n2)cc1 | 66 | – | – | – | –
CCOC(=O)CCCN1CC(O)=C(c2nc(-c3ccc(Cl)cc3)cs2)C1=N | · | – | – | · | ·
COc1ccc(C2/C=C\CN(C(=O)c3ccccc3)CC(=O)N2Cc2ccc(F)cc2)cc1 (centres undefined) | – | – | – | – | 68
CN(C)c1ccc(NC(=O)COC(=O)c2ccc3c(c2)OCO3)cc1 | · | – | – | · | ·
CCCCCCCOC(=O)C[N+](C)(C)CCOC1CC2CCC1(C)C2(C)C (centres undefined) | 62 | · | · | – | ?
O=C(NC(=S)Nc1nc(-c2cccc([N+](=O)[O-])c2)cs1)c1ccccc1Cl | – | – | – | – | –
COCc1nnc(NC(=O)c2ccc(S(=O)(=O)N3CCCc4ccccc43)cc2)o1 | – | – | – | – | –
O=C(/C=C/c1ccco1)NC(=S)Nc1ccc(N2CCOCC2)c(Cl)c1 | – | – | – | – | 87
C=CCSc1nc2sc3c(c2c(=O)n1-c1ccccc1)CCN(C)C3 | 56 | – | – | – | –
CNC(=O)C(=O)NCC1OCCN1S(=O)(=O)c1ccc2c(c1)OCCO2 (centres undefined) | – | – | – | – | –
O=c1[nH]c(CN2CCN(C/C=C/c3ccccc3)CC2)nc2cc(Cl)ccc12 | 61.1 | – | – | – | –
COc1cc(C2Nc3ccc4ncccc4c3C3=C2C(=O)CCC3)ccc1O (centres undefined) | – | – | – | – | –
Cc1nn(Cc2ccc(Cl)cc2Cl)c(C)c1NC(=O)c1sc2ccccc2c1Cl | – | – | – | – | –
Cc1ccc(C)n1-c1sc2c(c1C#N)CCC(C)C2 (centres undefined) | – | · | – | – | 62
CN(C)N1C(N)=C(C#N)C(c2ccccc2)C2=C1CC(C)(C)CC2=O (centres undefined) | – | – | – | – | –
COc1cc(C(=O)NCC(c2cccnc2)N2CCN(c3ccc(F)cc3)CC2)cc(OC)c1OC (centres undefined) | 71 | – | – | – | ·
OCCCn1c(CCNc2nc(-c3ccc(Cl)cc3)cs2)nc2cc(C(F)(F)F)ccc21 | – | 78 | – | – | –
O=C(c1ccc(Cn2c(=S)[nH]c3ccc(N4CCOCC4)cc3c2=O)cc1)N1CCC(N2CCCCC2)CC1 | – | – | – | – | –
Cc1cc(Nc2ccccc2)nc(-c2ccccc2O)n1 | – | 80 | – | – | –
Cc1c2c(nc3ccccc13)CCC(C(C)(C)C)C2 (centres undefined) | 57 | – | – | – | –
CCc1cc(-c2n[nH]c(C)c2Oc2ccc(C(C)C)cc2)c(O)cc1O | – | 113 | – | – | 109
CC(C)C(=O)NC(=S)Nc1ccccc1N1CCN(C(=O)c2ccc(Cl)cc2)CC1 | 64 | – | – | – | –
SMILES | T cruzi inh | CSC inhib | Mdm2 MdmX PPI | aSyn 5UTR inh | SKKanGAS inh
Cc1cc(C)c(C)c(C(=O)CSc2nnc(-c3ccc4[nH]c(C)c(C)c4c3)o2)c1C | 55 | – | – | – | –
CCC[n+]1c2ccccc2cc2ccccc21 | 60.5 | – | – | – | –
Nc1nc(-c2ccccn2)nc(N)c1Cc1c(F)cccc1Cl | 57 | – | – | – | –
COc1c(N2CCN(C(=S)NC3CC4CCC3C4)C(C)C2)c(F)cc2c(=O)c(C(=O)O)cn(C3CC3)c12 (centres undefined) | – | – | – | – | 101
COc1ccccc1NS(=O)(=O)c1cc(NC(=O)Nc2cccc(C)c2)ccc1N1CCCCC1 | 59.9 | – | – | – | –
O=C(NC1CCN(Cc2ccccc2)CC1)c1ccc(Cn2c(=S)[nH]c3ccc(N4CCOCC4)cc3c2=O)cc1 | 60 | · | – | – | –
CC(C)c1ccc(-c2nnn(CCC(=O)O)n2)cc1 | – | – | – | 118 | –
CCOC(=O)c1ccc(Nc2cc(C)nc(-c3ccccc3O)n2)cc1 | – | – | – | – | –
CCOC(=O)C1=C(c2ccccc2)N=c2s/c(=C\c3cc(OC)c(OC)c(OC)c3)c(=O)n2C1c1cccs1 (centres undefined) | 63 | – | – | – | –
Cc1ccccc1N1CCN(C(=O)c2cc(C3CC3)nn2-c2ccccc2)CC1 | · | · | – | · | ·
COc1ccc(/C=C/C(=O)NC(=S)Nc2ccccc2)cc1OC | – | – | – | – | –
CCCN(Cc1nnc(-c2ccccc2Cl)o1)C(=O)c1cc([N+](=O)[O-])cc([N+](=O)[O-])c1 | 68.2 | – | – | – | –
